The values that follow come from article PMC7217734 (Journal of biomolecular structure & dynamics, 2019).

The nature of data set [1]: Dynamic light scattering. In kind it is physicochemical. As to conditions: 25°C, 1 mg/ml; 50mM NaCl, 10mM Tris-HCl (pH 7.5); individual peptide.
Data set [2] deals with T1, peptide 91a (coil 1A of vimentin) (Homo sapiens, UniProt P08670, A91E/F96L/I92R/N93L/Q126R/Q127R/T94A/V121L).
T1 sequence (P08670 with tags, fused parts or gaps V121L/Q126R/Q127R limits assumed): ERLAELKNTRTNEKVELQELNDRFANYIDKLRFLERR
Description: Isothermal titration calorimetry. As to conditions: NANO ITC; 374a 0.540mM in syringe, 91a 0.095mM in cell. It is filed as binding. Summed up:
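The peptides were dissolved in 10 mM Tris pH 8.0. In a low-volume nano calorimeter, the syringe peptide was titrated into the cell peptide in 20 injections of 2.5 µl. Raw heat rate was recorded in µJ/s, and each injection peak was integrated to µJ. The isotherm gave the dissociation constant and stoichiometry n.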

Residues, ends and D or L forms follow the SMILES beside them.

As to `CC[C@H](C)[C@H](NC(=O)[C@H](CCC(=O)O)NC(=O)[C@@H](NC(=O)[C@H](CC(=O)O)NC(=O)[C@H](CC(C)C)NC(=O)[C@H](C)NC(=O)[C@H](CCSC)NC(=O)[C@H](CCCCN)NC(=O)[C@@H](NC(=O)[C@H](CC(N)=O)NC(=O)[C@H](CC(C)C)NC(=O)[C@H](CC(C)C)NC(=O)[C@H](CC(=O)O)NC(=O)[C@H](CCC(N)=O)NC(=O)[C@H](Cc1ccc(O)cc1)NC(=O)[C@H](CCC(=O)O)NC(=O)[C@H](CCCNC(=N)N)NC(=O)[C@H](CCC(=O)O)NC(=O)[C@H](CC(C)C)NC(=O)[C@H](CCCNC(=N)N)NC(=O)[C@H](C)NC(=O)[C@H](CC(C)C)NC(=O)[C@H](CCC(=O)O)NC(=O)[C@@H](N)CCC(=O)O)C(C)C)[C@@H](C)CC)C(=O)N[C@@H](C)C(=O)N[C@H](C(=O)N[C@@H](Cc1ccc(O)cc1)C(=O)N[C@@H](CCCNC(=N)N)C(=O)N[C@@H](CCCCN)C(=O)N[C@@H](CC(C)C)C(=O)N[C@@H](CC(C)C)C(=O)N[C@@H](CCC(=O)O)C(=O)N[C@@H](C)C(=O)N[C@@H](CC(C)C)C(=O)N[C@@H](CCC(=O)O)C(=O)N[C@@H](CO)C(=O)N[C@@H](CCCNC(=N)N)C(=O)O)[C@@H](C)O` [peptide 374a] (H-EELARLEREYQDLLNVKMALDIEIATYRKLLEALESR-OH; N-terminus and C-terminus assumed), in data set [1], the “aggregation by DLS, in words” value is “aggregation is occurring”. Besides, in data set [2], the stoichiometric ratio n is around 1 and the “thermodynamic character of interaction, in words” value was “enthalpy-driven interaction”.
